In assay [1] the test system is Bacillus subtilis. As to the kind of experiment: Antibacterial activity against Bacillus subtilis ATCC 6633 at 50 uL of 0.2 mM solution of compound dissolved in 1:9 DMSO/MeOH measured after 24 hrs by agar well diffusion method. In kind it is functional. An outline of the steps:
(§1)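 Agar well diffusion. 50 µL of a 0.2 mM solution in 1:9 DMSO/MeOH was filled into 9 mm wells in nutrient agar or Mueller Hinton II agar. Plates were incubated 24 h at 37 °C before inhibition zones were read. Zones were scored as partially clear (p, colonies in zone) or unclear (P, many colonies in zone).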
In general terms: Agar diffusion results depend on both activity and mobility in agar.

Assay [2] relates to Staphylococcus aureus. As to the kind of experiment: Antibacterial activity against Staphylococcus aureus SG 511 at 50 uL of 0.2 mM solution of compound dissolved in 1:9 DMSO/MeOH measured after 24 hrs by agar well diffusion method. Format: functional. In a few lines: as §1
For assay [3], the system named is Micrococcus luteus. As to the kind of experiment: Antibacterial activity against Micrococcus luteus ATCC 10240 at 50 uL of 0.2 mM solution of compound dissolved in 1:9 DMSO/MeOH measured after 24 hrs by agar well diffusion method. In kind it is functional. In a few lines: as §1
Assay [4] has as its system Pseudomonas aeruginosa. Kind of assay: Antibacterial activity against wild type Pseudomonas aeruginosa K799 at 50 uL of 0.2 mM solution of compound dissolved in 1:9 DMSO/MeOH measured after 24 hrs by agar well diffusion method. In kind it is functional. In a few lines: as §1
Assay [5] has as its system Escherichia coli. Kind of assay: Antibacterial activity against Escherichia coli X580 at 50 uL of 0.2 mM solution of compound dissolved in 1:9 DMSO/MeOH measured after 24 hrs by agar well diffusion method. Format: functional. An outline of the steps:
as §1

Assay [6] concerns Pseudomonas aeruginosa. As to the kind of experiment: Antibacterial activity against Pseudomonas aeruginosa K799/61 assessed as unclear inhibition zone at 50 uL of 0.2 mM solution of compound dissolved in 1:9 DMSO/MeOH measured after 24 hrs by agar well diffusion method. Format: functional. An outline of the steps:
as §1

Assay [7] relates to Escherichia coli. Kind of assay: Antibacterial activity against Escherichia coli X580 assessed as partially clear inhibition zone at 50 uL of 0.2 mM solution of compound dissolved in 1:9 DMSO/MeOH measured after 24 hrs by agar well diffusion method. Format: functional. An outline of the steps:
as §1

The test system of assay [8] is Pseudomonas aeruginosa. As to the kind of experiment: Antibacterial activity against Pseudomonas aeruginosa K799/61 at 50 uL of 0.2 mM solution of compound dissolved in 1:9 DMSO/MeOH measured after 24 hrs by agar well diffusion method. Format: functional. An outline of the steps: as §1
A further assay has as its system Enterococcus faecium. As to the kind of experiment: Antibacterial activity against Enterococcus faecium NCTC 7171 by broth microdilution method. In kind it is functional. In a few lines: (§2)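 MIC90 (µM) by broth microdilution in Mueller-Hinton broth No.2 (MHII) following CLSI guidelines. End point read visually. Each compound tested in triplicate.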
The subject of assay [9] is Staphylococcus aureus. As to the kind of experiment: Antibacterial activity against Staphylococcus aureus ATCC 29213 by broth microdilution method. In kind it is functional. An outline of the steps:
as §2
For orientation: Dilution methods test growth across graded concentrations, often in twofold steps.

A further assay relates to Klebsiella pneumoniae. As to the kind of experiment: Antibacterial activity against Klebsiella pneumoniae ATCC 700603 by broth microdilution method. Format: functional. In a few lines: as §2
The next assay has as its system Acinetobacter baumannii. As to the kind of experiment: Antibacterial activity against Acinetobacter baumannii ATCC 17961 by broth microdilution method. In kind it is functional. In a few lines:
as §2

Assay [10] has as its system Pseudomonas aeruginosa. As to the kind of experiment: Antibacterial activity against Pseudomonas aeruginosa ATCC 27853 by broth microdilution method. Format: functional. In a few lines:
as §2

A further assay concerns Klebsiella aerogenes. Kind of assay: Antibacterial activity against Enterobacter aerogenes ATCC 35029 by broth microdilution method. Format: functional. An outline of the steps:
as §2

The test system of assay [11] is Escherichia coli. Kind of assay: Antibacterial activity against Escherichia coli ATCC 25922 by broth microdilution method. In kind it is functional. An outline of the steps:
as §2

Assay [12] deals with Pseudomonas aeruginosa. Kind of assay: Antibacterial activity against Pseudomonas aeruginosa K799/61 assessed as partially clear inhibition zone at 50 uL of 0.2 mM solution of compound dissolved in 1:9 DMSO/MeOH measured after 24 hrs by agar well diffusion method. In kind it is functional. An outline of the steps:
as §1

In assay [13] the test system is Micrococcus luteus. As to the kind of experiment: Antibacterial activity against Micrococcus luteus ATCC 10240 assessed as unclear inhibition zone at 5 ug/mL after 24 hrs by agar well diffusion method. In kind it is functional. Particulars: ATCC 10240, 24 h, read-out: DIZ. An outline of the steps: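 Agar well diffusion with ciprofloxacin dissolved in H2O, tested at 5, 1.66 or […]. Solution was loaded into 9 mm wells in nutrient agar or Mueller Hinton II agar. Inhibition zones were read after 24 h at 37 °C. A zone was scored as P when unclear, with many colonies inside.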

In assay [14] the test system is Escherichia coli. Kind of assay: Antibacterial activity against Escherichia coli X580 at 0.33 ug/mL after 24 hrs by agar well diffusion method. Particulars: X580, 24 h, read-out: DIZ.
Assay [15] has as its system Bacillus subtilis. As to the kind of experiment: microbe, parasite or virus in culture. To be noted: ATCC 6633, 24 h, read-out: DIZ.
Assay [16] deals with Staphylococcus aureus. As to the kind of experiment: microbe, parasite or virus in culture. To be noted: SG 511, 24 h, read-out: DIZ.
Assay [17] relates to Pseudomonas aeruginosa. Kind of assay: microbe, parasite or virus in culture. Particulars: K799, 24 h, read-out: DIZ.
Assay [18] has as its system Pseudomonas aeruginosa. Kind of assay: microbe, parasite or virus in culture. To be noted: K799/61, 24 h, read-out: DIZ.
In assay [19] the test system is Pseudomonas aeruginosa. As to the kind of experiment: microbe, parasite or virus in culture. Particulars: K799/61, 24 h, read-out: DIZ. This is another data set of the same source.

Values after ≈ are worked out from the molar mass of the structure shown.

4 compounds from ChEMBL document CHEMBL2034825, “Chemical syntheses and in vitro antibacterial activity of two desferrioxamine B-ciprofloxacin conjugates with potential esterase and phosphatase triggered drug release linkers” (2012) can be followed below.

As for `CC(=O)N(O)CCCCCNC(=O)CCC(=O)N(O)CCCCCNC(=O)CCC(=O)N(O)CCCCCNC(=O)CCC(=O)N1CCN(c2cc3c(cc2F)c(=O)c(C(=O)O)cn3C2CC2)CC1`, the “diameter of the inhibition zone (DIZ)” value with Bacillus subtilis [1] is listed as 21 mm; in the assay with Staphylococcus aureus [2], 18 mm; with Micrococcus luteus [3] it was 0 mm; in the assay with Pseudomonas aeruginosa [4], 0 mm; with Escherichia coli [5], 30 mm; in the assay with Pseudomonas aeruginosa [6], 26 mm. Also, the “diameter of the inhibition zone (DIZ)” value with Escherichia coli [7] turned out to be 33 mm.

In general, MIC90 refers to an inhibitory concentration at the 90% level, which refers to growth in some studies and to a panel of isolates in others. In the case of `CC(=O)N(O)CCCCCNC(=O)CCC(=O)N(O)CCCCCNC(=O)CCC(=O)N(O)CCCCCNC(=O)CCC(=O)Oc1cc(C)cc(C)c1C(C)(C)CC(=O)N1CCN(c2cc3c(cc2F)c(=O)c(C(=O)O)cn3C2CC2)CC1`, the “diameter of the inhibition zone (DIZ)” value came to 26 mm in the assay with Bacillus subtilis [1]; 16 mm in the assay on Staphylococcus aureus [2]; 0 mm in the assay on Micrococcus luteus [3]; 26 mm with Pseudomonas aeruginosa [4]; 27 mm in the assay with Pseudomonas aeruginosa [8]; 29 mm with Escherichia coli [5]. Further, the “diameter of the inhibition zone (DIZ)” value in the assay on Pseudomonas aeruginosa [12] was determined as 37 mm. In addition, the MIC90 with Enterococcus faecium was over 128 µM; against Staphylococcus aureus [9] it was 32 µM (≈ 37.7 µg/mL); with Klebsiella pneumoniae, 16 µM (≈ 18.9 µg/mL); with Acinetobacter baumannii, 8 µM (≈ 9.43 µg/mL); against Pseudomonas aeruginosa [10], 8 µM (≈ 9.43 µg/mL); in the assay on Klebsiella aerogenes, 1 µM (≈ 1.18 µg/mL). The MIC90 in the assay with Escherichia coli [11] came out at 1 µM (≈ 1.18 µg/mL).

Consider `CC(=O)N(O)CCCCCNC(=O)CCC(=O)N(O)CCCCCNC(=O)CCC(=O)N(O)CCCCCNC(=O)CCC(=O)Oc1c(C)cc(OP(=O)(O)O)c(C(C)(C)CC(=O)N2CCN(c3cc4c(cc3F)c(=O)c(C(=O)O)cn4C3CC3)CC2)c1C`, for which the “diameter of the inhibition zone (DIZ)” value in the assay with Bacillus subtilis [1] is recorded as 0 mm; in the assay on Staphylococcus aureus [2], 0 mm; with Micrococcus luteus [3] it was 0 mm; in the assay on Pseudomonas aeruginosa [4], 0 mm; with Pseudomonas aeruginosa [8], 0 mm; in the assay on Escherichia coli [5], 21 mm.

On to `O=C(O)c1cn(C2CC2)c2cc(N3CCNCC3)c(F)cc2c1=O` [CIPROFLOXACIN], for which the MIC90 is 8 µM (≈ 2.65 µg/mL) against Enterococcus faecium; 0.25 µM (≈ 0.0828 µg/mL) against Klebsiella pneumoniae; 0.25 µM (≈ 0.0828 µg/mL) with Acinetobacter baumannii; 0.25 µM (≈ 0.0828 µg/mL) with Pseudomonas aeruginosa [10]; under 0.015 µM in the assay on Klebsiella aerogenes; under 0.015 µM against Escherichia coli [11]. Moreover, the zone of inhibition at 5 µg/mL in the assay on Micrococcus luteus [13] amounted to 12 mm; with Staphylococcus aureus [16] it was 28 mm. In addition, the zone of inhibition at 0.33 µg/mL with Escherichia coli [14] is 31 mm. The zone of inhibition at 1.66 µg/mL in the assay on Bacillus subtilis [15] was found to be 28 mm; in the assay on Pseudomonas aeruginosa [17], 21 mm; in the assay with Pseudomonas aeruginosa [18], 24 mm; in the assay with Pseudomonas aeruginosa [19] it was 32 mm.
